The results in this text go back to ChEMBL document CHEMBL1135823, “Discovery and SAR of a novel selective and orally bioavailable nonpeptide classical competitive inhibitor class of protein-tyrosine phosphatase 1B” (J Med Chem, 2002).

Series [1] deals with T1, Tyrosine-protein phosphatase non-receptor type 1 (Homo sapiens, UniProt P18031).
T1 sequence (P18031 whole entry): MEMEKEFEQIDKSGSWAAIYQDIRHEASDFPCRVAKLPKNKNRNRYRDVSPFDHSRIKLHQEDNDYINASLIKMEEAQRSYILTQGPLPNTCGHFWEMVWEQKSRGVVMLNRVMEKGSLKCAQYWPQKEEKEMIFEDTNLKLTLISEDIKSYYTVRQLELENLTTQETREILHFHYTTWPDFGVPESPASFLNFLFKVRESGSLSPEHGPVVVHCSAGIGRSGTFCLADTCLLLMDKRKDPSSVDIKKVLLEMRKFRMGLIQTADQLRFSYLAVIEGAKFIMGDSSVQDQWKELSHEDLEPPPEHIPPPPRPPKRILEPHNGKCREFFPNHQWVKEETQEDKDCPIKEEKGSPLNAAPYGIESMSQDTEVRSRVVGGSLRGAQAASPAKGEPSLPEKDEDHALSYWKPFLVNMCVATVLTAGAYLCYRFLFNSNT
The series can be described thus: Inhibitory effect against recombinant human protein-tyrosine phosphatase 1B (PTP1B), using p-nitrophenyl phosphate substrate at pH 5.5.

In series [2] the target is Receptor-type tyrosine-protein phosphatase alpha (Homo sapiens, UniProt P18433). Kind of series: Inhibitory effect against human protein-tyrosine phosphatase alpha (PTPalpha), using p-nitrophenyl phosphate substrate at pH 5.5. The essentials: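 Ki from pNPP hydrolysis assays at pH 5.5 with recombinant PTPα or LAR.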
Sequence of Receptor-type tyrosine-protein phosphatase alpha (P18433 whole entry): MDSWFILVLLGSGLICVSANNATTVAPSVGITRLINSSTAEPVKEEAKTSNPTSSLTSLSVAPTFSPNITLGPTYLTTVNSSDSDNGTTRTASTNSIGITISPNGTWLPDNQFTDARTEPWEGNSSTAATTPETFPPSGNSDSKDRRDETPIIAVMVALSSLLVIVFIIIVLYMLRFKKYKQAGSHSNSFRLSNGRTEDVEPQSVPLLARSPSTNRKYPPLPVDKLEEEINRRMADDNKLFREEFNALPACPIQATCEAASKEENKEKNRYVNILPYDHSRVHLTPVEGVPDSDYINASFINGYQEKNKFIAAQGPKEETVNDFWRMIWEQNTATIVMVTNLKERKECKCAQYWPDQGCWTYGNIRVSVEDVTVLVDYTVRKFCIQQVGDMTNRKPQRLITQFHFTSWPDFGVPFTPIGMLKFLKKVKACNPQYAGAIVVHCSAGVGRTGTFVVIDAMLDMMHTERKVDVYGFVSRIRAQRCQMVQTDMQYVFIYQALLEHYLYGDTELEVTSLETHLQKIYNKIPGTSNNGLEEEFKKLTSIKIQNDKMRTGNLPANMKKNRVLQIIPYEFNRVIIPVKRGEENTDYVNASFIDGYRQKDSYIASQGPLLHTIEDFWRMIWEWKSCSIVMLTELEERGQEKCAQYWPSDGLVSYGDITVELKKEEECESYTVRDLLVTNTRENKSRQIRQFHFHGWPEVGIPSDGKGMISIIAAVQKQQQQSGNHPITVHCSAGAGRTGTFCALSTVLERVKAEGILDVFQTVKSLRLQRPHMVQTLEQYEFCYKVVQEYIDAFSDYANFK
Series [3] addresses T2, Tyrosine-protein phosphatase non-receptor type 2 (Homo sapiens, UniProt P17706).
T2 sequence (P17706 whole entry): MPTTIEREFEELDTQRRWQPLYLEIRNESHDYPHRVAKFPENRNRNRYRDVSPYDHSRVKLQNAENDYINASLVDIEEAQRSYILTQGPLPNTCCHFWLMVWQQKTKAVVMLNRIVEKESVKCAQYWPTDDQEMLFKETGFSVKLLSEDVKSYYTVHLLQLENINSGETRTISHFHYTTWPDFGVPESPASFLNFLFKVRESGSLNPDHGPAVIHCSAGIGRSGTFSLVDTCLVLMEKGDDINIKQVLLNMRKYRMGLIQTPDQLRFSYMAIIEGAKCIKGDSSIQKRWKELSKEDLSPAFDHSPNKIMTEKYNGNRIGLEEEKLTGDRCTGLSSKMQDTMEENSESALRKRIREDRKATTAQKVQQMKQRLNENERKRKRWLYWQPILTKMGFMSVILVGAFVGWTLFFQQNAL
Kind of series: Inhibition of T cell protein tyrosine phosphatase (TC-PTP) at pH 7.0. In kind it is single protein. The method in brief: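 Ki from a pNPP hydrolysis assay with recombinant TC-PTP, run at pH 7.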

The target of series [4] is T1, Tyrosine-protein phosphatase non-receptor type 1. Kind of series: Inhibition of human recombinant Protein-tyrosine phosphatase 1B. The method in brief:
(§1)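 Enzyme is a soluble recombinant human PTP1B (residues 1–321). Ki is measured at pH 5.5 with p-nitrophenyl phosphate (pNPP) as substrate.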

Series [5] concerns the target Receptor-type tyrosine-protein phosphatase F (Homo sapiens, UniProt P10586). Kind of series: Inhibitory effect against protein-tyrosine phosphatase Lar, using p-nitrophenyl phosphate as substrate at pH 5.5.
Series [6] has as its target T1, Tyrosine-protein phosphatase non-receptor type 1. Kind of series: Inhibitory effect against recombinant human PTP1B (Protein Tyrosine phosphatase 1B) using p-nitrophenyl phosphate substrate at pH 5.5. The method in brief:
as §1

Series [7] can be described thus: Pharmacokinetic Parameter t1/2 was reported for Protein Tyrosine Phosphatase 1B. The conditions noted are these: in vivo. In kind it is ADME, organism-based.
A short description of series [8]: Pharmacokinetic Parameter clearance was reported for Protein Tyrosine Phosphatase 1B. The series is classed as ADME, organism-based. The conditions noted are these: in vivo.
A short description of series [9]: Oral bioavailability. To be noted: eutheria, in vivo, read-out: f (po). In kind it is ADME, organism-based.
The target in series [10] is T1, Tyrosine-protein phosphatase non-receptor type 1. Kind of series: Inhibitory effect against recombinant human Protein-tyrosine phosphatase 1B (PTP1B) using p-nitrophenyl phosphate substrate at pH 5.5;ND is not determined. The method in brief: as §1

Sequence of Receptor-type tyrosine-protein phosphatase F (P10586 whole entry): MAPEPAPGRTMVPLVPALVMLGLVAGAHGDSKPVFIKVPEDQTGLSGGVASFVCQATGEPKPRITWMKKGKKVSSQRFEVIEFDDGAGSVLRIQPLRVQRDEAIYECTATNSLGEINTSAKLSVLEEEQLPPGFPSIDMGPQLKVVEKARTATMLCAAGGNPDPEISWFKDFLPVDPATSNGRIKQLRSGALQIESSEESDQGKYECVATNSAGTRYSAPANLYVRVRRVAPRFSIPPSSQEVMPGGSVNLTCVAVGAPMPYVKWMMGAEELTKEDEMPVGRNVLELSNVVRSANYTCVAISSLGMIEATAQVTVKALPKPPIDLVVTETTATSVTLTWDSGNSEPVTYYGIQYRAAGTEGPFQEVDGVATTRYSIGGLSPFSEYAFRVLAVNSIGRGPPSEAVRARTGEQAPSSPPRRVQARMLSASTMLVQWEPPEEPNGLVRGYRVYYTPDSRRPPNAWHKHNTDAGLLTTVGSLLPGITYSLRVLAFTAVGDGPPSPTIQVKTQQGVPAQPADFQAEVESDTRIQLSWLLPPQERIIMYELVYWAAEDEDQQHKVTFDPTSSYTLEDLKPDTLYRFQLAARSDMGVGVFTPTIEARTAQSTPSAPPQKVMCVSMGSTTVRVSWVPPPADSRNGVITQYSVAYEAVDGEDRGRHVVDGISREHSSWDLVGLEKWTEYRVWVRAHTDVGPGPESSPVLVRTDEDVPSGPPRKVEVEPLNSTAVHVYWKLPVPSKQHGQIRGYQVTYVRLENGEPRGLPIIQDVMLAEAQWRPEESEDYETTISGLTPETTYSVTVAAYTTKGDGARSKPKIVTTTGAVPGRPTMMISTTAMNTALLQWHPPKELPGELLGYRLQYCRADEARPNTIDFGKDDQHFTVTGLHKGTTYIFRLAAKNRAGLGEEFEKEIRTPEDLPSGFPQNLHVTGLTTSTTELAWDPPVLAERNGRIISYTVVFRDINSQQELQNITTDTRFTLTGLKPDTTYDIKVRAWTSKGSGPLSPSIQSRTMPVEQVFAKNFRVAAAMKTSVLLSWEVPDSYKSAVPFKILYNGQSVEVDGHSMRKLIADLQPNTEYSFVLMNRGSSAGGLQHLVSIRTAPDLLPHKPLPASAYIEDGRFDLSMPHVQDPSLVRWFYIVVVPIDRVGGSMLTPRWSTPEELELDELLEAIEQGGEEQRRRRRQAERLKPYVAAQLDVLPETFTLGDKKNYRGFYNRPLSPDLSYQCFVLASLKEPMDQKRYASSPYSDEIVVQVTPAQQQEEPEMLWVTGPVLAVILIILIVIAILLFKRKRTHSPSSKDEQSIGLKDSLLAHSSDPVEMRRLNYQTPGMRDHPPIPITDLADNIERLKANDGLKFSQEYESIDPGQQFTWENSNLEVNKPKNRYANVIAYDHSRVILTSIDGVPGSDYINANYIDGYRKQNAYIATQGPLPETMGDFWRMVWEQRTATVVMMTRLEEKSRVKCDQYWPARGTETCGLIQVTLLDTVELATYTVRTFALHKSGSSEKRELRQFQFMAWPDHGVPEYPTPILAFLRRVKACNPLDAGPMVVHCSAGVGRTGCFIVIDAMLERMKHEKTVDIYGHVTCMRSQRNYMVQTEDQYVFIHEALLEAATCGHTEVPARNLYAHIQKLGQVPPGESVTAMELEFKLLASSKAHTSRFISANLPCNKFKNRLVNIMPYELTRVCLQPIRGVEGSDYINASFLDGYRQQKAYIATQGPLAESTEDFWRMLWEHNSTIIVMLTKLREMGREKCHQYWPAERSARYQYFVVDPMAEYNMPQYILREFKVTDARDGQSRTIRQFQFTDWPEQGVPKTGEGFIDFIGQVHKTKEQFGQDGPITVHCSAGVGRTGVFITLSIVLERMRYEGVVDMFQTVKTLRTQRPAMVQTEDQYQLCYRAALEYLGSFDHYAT

A word on the Ki: it is a dissociation constant, usually derived from enzyme kinetics or from competition with a known ligand. On to `O=C(O)C(=O)Nc1sc2c(c1C(=O)O)CCC(O)C2` (centres undefined), for which the Ki in series [1] came out at 2 µM; in series [2] it was 215 µM.
As to `O=C(O)C(=O)Nc1sc2c(c1C(=O)O)CCS(=O)(=O)C2`, the values for the Ki in series [1] and in [2] were 6.1 µM and 322 µM, respectively.
As for `O=C(O)C(=O)Nc1sc2c(c1C(=O)O)CCN(CCc1ccc(OCc3ccccc3)cc1)C2`, the Ki is 10 µM in series [3] and 15 µM in [4].
Take `COc1cccc(CN2CCc3c(sc(NC(=O)C(=O)O)c3C(=O)O)C2)c1`: the Ki was 0.7 µM in [1] and 8.3 µM in series [4].
Regarding `Nc1cccc(-c2cc(NC(=O)C(=O)O)c(C(=O)O)s2)c1`, the Ki in series [1] worked out at 6.1 µM; in series [2] it was 250 µM; in series [5], 113 µM.
Take `O=C(O)C(=O)Nc1cc(-c2ccccc2)sc1C(=O)O`: the Ki in [1] worked out at 13 µM; in series [2], 250 µM; in series [5] it was 90 µM.
Take `O=C(O)C(=O)Nc1cc(-c2ccsc2)sc1C(=O)O`: the Ki in series [1] was 11 µM; in [2] it was 200 µM; in series [5], 90 µM.
As for `O=C(O)C(=O)Nc1sc2c(c1C(=O)O)CCN(CCC(c1ccccc1)c1ccccc1)C2`, the Ki in series [4] turned out to be 5.9 µM.
On to `O=C(O)C(=O)Nc1sc2c(c1C(=O)O)CCC2`, for which the Ki turned out to be 12 µM in series [1], 340 µM in [2] and 900 µM in series [5].
The like results for `O=C(O)C(=O)Nc1ccc2cc[nH]c2c1C(=O)O` were, in that order, 18 µM, 800 µM and 550 µM.
Take `CN1CCc2c(sc(NC(=O)C(=O)O)c2C(=O)O)C1`: the results for the Ki in [1], in series [3] and in [4] were 1 µM, 22 µM and 11 µM, respectively.
In the case of `O=C(O)C(=O)Nc1cc(-c2ccc(Oc3ccccc3)cc2)sc1C(=O)O`, the results for the Ki in [1] and in series [2] were 26 µM and 93 µM, respectively.
Regarding `Cc1cccc(C(=O)O)c1NC(=O)C(=O)O`, the figures for the Ki in series [2], in series [6] and in series [5] were more than 2000 µM, 1100 µM and more than 2000 µM, respectively.
`O=C(O)C(=O)Nc1sc2c(c1C(=O)O)CCN(CCc1ccccc1OCc1ccccc1)C2`: the results for the Ki in [3] and in [4] were 17 µM and 16 µM, respectively.
Take `COc1cc(OC)cc(-c2cc(NC(=O)C(=O)O)c(C(=O)O)s2)c1`: the Ki in series [1] was 8 µM; in series [2], 1790 µM.
Consider `O=C(O)C(=O)Nc1ccccc1C(=O)O`, for which the Ki was 870 µM in [2] and more than 2000 µM in series [5].
For `O=C(O)C(=O)Nc1sccc1C(=O)O`, the Ki in series [1] was 108 µM; in series [5], more than 2000 µM.
Regarding `COc1ccc(-c2cc(NC(=O)C(=O)O)c(C(=O)O)s2)cc1`, the Ki in series [1] worked out at 9 µM; in series [2], 150 µM.
`O=C(O)C(=O)Nc1sc2c(c1C(=O)O)CCN(Cc1ccccn1)C2`: the Ki worked out at 1 µM in series [1], 48 µM in [3] and 23 µM in [4].
Regarding `O=C(O)C(=O)Nc1sc2c(c1C(=O)O)CCSC2`, the values for the Ki in series [1] and in series [2] were 8.3 µM and 100 µM, respectively.
One may read the half-life as the time in which the quantity being followed falls by half. The low end stands for fast loss, the high end for slow loss. Broadly, the clearance is a measure of how efficiently the substance is removed, as volume per time. `O=C(O)C(=O)Nc1sc2c(c1C(=O)O)CCOC2`: the half-life in [7] is 1.3 h. The same compound returned a Ki in [2] of 170 µM. In [8], the clearance came out at 17 mL/min/kg. Also, in series [9], the bioavailability was 85%.
With `O=C(O)C(=O)Nc1ccc(-c2ccccc2)cc1C(=O)O`, the results for the Ki in [1], in series [2] and in series [5] were 14 µM, 280 µM and 700 µM, respectively.
For `O=C(O)C(=O)Nc1cc2[nH]ccc2cc1C(=O)O`, the results for the Ki in series [1], in series [2] and in series [5] were 8 µM, 180 µM and 450 µM, respectively.
For `O=C(O)C(=O)Nc1ccc(I)cc1C(=O)O`, the results for the Ki in series [2], in [6] and in series [5] were 89 µM, 14 µM and 420 µM, respectively.
As for `O=C(O)C(=O)Nc1sc2c(c1C(=O)O)CCN(Cc1ccccc1)C2`, the Ki was found to be 1 µM in series [1], 24 µM in series [3] and 14 µM in [4].
For `O=C(O)C(=O)Nc1cc(-c2cccc([N+](=O)[O-])c2)sc1C(=O)O`, the Ki came out at 4.7 µM in series [1], 700 µM in series [2] and 165 µM in [5].
With `COc1cccc(-c2cc(NC(=O)C(=O)O)c(C(=O)O)s2)c1`, the Ki in series [1] worked out at 12 µM; in series [2], 530 µM.
Consider `O=C(O)C(=O)Nc1sc2c(c1C(=O)O)CCN(Cc1ccncc1)C2`, for which the Ki in series [1] was 1.1 µM; in series [4], 12 µM.
As for `O=C(O)C(=O)Nc1sc2c(c1C(=O)O)CCCC2`, the Ki is 290 µM in [2] and 410 µM in [5].
Consider `O=C(O)COc1ccc(-c2cc(NC(=O)C(=O)O)c(C(=O)O)s2)cc1`, for which the Ki in series [1] stood at 2.5 µM; in [2], 200 µM; in [5], 50 µM.
Regarding `O=C(O)C(=O)Nc1sc2c(c1C(=O)O)CCCCC2`, the Ki in series [1] is 12 µM; in series [2], 320 µM; in [5], 400 µM.
Regarding `O=C(O)C(=O)Nc1cc(-c2ccc(OCc3ccccc3)cc2)sc1C(=O)O`, the Ki amounted to 16 µM in series [1] and 65 µM in series [2].
For the compound `O=C(O)C(=O)Nc1cc(-c2ccc(F)cc2)sc1C(=O)O`, the values for the Ki in [1], in series [2] and in [5] were 8 µM, 210 µM and 110 µM, respectively.
`O=C(O)C(=O)Nc1ccsc1C(=O)O`: the results for the Ki in [1], in [2] and in series [5] were 37 µM, more than 2000 µM and 2000 µM, respectively.
With `O=C1CCc2c(sc(NC(=O)C(=O)O)c2C(=O)O)C1`, the Ki was found to be 1.3 µM in [1] and 52 µM in series [2].
Consider `O=C(O)C(=O)Nc1sc2c(c1C(=O)O)CCN(CCc1ccc(-c3ccccc3)cc1)C2`, for which the results for the Ki in series [3] and in [4] were 12 µM and 8 µM, respectively.
For `O=C(O)C(=O)Nc1cnccc1C(=O)O`, the Ki in series [1] was 160 µM; in series [2], 1000 µM; in [5] it was more than 2000 µM.
Regarding `O=C(O)C(=O)Nc1sc2c(c1C(=O)O)CCN(CCCc1ccccc1)C2`, the Ki amounted to 12 µM in series [3] and 7.3 µM in [4].
`O=C(O)C(=O)Nc1cc(-c2ccc(O)cc2)sc1C(=O)O`: the inhibition constant (Ki) came out at 4.5 µM in series [1] and 210 µM in series [2].
Consider `O=C(O)C(=O)Nc1cscc1C(=O)O`, for which the Ki in [10] is 75 µM.
As for `O=C(O)C(=O)Nc1sc2c(c1C(=O)O)CCN(CCc1ccccn1)C2`, the results for the Ki in series [3] and in series [4] were 19 µM and 12 µM, respectively.
For the compound `Cc1cccc(NC(=O)C(=O)O)c1C(=O)O`, the results for the Ki in series [1], in series [2] and in series [5] were 1700 µM, more than 2000 µM and more than 2000 µM, respectively.
With `CN(C(=O)C(=O)O)c1ccccc1C(=O)O`, the Ki was 1100 µM in [1], more than 2000 µM in series [2] and more than 2000 µM in series [5].
For `CC(C)Cc1ccc(-c2cc(NC(=O)C(=O)O)c(C(=O)O)s2)cc1`, the Ki in series [1] came to 13 µM; in series [2], 100 µM; in series [5], 50 µM.
Regarding `O=C(O)C(=O)Nc1sc2c(c1C(=O)O)CCN(CCc1ccncc1)C2`, the Ki was found to be 13 µM in series [3] and 8.7 µM in series [4].
As to `Cc1csc(C(=O)O)c1NC(=O)C(=O)O`, the Ki is 2000 µM in series [1], more than 2000 µM in series [2] and 2000 µM in series [5].
Regarding `O=C(O)C(=O)Nc1cc(-c2ccc(Cl)cc2)sc1C(=O)O`, the Ki stood at 10 µM in series [1], 100 µM in series [2] and 160 µM in series [5].
Regarding `O=C(O)C(=O)Nc1sc2c(c1C(=O)O)CCN(CCc1ccsc1)C2`, the Ki came out at 12 µM in series [3] and 9 µM in [4].
Take `O=C(O)C(=O)Nc1sc2c(c1C(=O)O)CCN(Cc1cccnc1)C2`: the results for the Ki in series [1] and in series [4] were 0.9 µM and 12 µM, respectively.
On to `O=C(O)C(=O)Nc1sc2c(c1C(=O)O)CCN(CCc1cccc3ccccc13)C2`, for which the Ki in [3] and in [4] was 11 µM throughout.
`O=C(O)C(=O)Nc1sc2c(c1C(=O)O)CCN(Cc1ccc3ccccc3n1)C2`: the values for the Ki in series [1] and in series [4] were 1.8 µM and 29 µM, respectively.
On to `O=C(O)C(=O)Nc1sc2c(c1C(=O)O)CC[S+]([O-])C2` (centres undefined), for which the Ki came to 5.1 µM in series [1] and 363 µM in series [2].
Consider `COc1ccc(-c2cc(NC(=O)C(=O)O)c(C(=O)O)s2)cc1OC`, for which the values for the Ki in series [1] and in [2] were 25 µM and 980 µM, respectively.
